Measured values as given in PubChem BioAssay.
Values without a mark were called inactive. The source made the active and inactive calls.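 How the source made its calls, unless noted: active means viability at or under a set limit in both replicates, limit being median viability minus 3 SD (cut at about 48% in these data, passing the limit was not always enough); inconclusive means at or under the limit in just one replicate; inactive means at or above the limit in both replicates.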

assay: HUVEC growth inhibition – cell-based, human, primary screen (AID 575;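 active means viability at or below 30% in both replicate assays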;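 further: 100% = median of untreated cell wells with 0.1% DMSO on each plate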); details: HUVEC proliferation, CellTiter-Glo luminescence, 72 h; at 10 µM; stronger effect = lower value
Procedure, shortened: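 Assay system: primary human umbilical vein endothelial cells / Buffer or medium: endothelial basal medium with 2% FBS plus growth supplements / Compound dosing: one dose, 10 µM final, 0.1% DMSO / Timing: 72 h treatment at 37 °C / Signal: CTG luminescence / Benchmarks: 32 DMSO-only cell-control wells (high), 32 MePR drug-control wells (low) per plate / Plate: collagen-coated 384-well format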

Point of comparison: `Cc1cc(C)cc(N(CC(=O)Nc2cccc(C)n2)S(=O)(=O)c2c(C)noc2C)c1`, viability 92.3%. Against it:
- COCCNC(=O)c1cc(-c2cccs2)on1 — lower, 84.9%
- CC(C)c1nnc(NC(=O)C2CCCCC2)s1 — higher, 96.5%
- Cc1nc2ccc(S(=O)(=O)NC(C(=O)Nc3nccs3)C(C)C)cc2s1 (stereo not given) — lower, 91.6%
- O=C(Cn1c(=O)[nH]c2ccsc2c1=O)NC1CCCCCC1 — higher, 111%
- CCCCN(C)Cc1c(O)ccc2c(-c3ccccc3)cc(=O)oc12 — higher, 111%
- O=C(CN1CCN(Cc2ccccc2F)C1=O)NCc1cccnc1 — higher, 108%
- O=c1c2ccccc2nc2n1CCN2 — lower, 91.9%
- O=C(CSc1nnc(Cn2c(=O)sc3ccccc32)n1-c1ccccc1)Nc1nccs1 — lower, 66.9%
- Cc1ccc(-n2nc(C)c3cc(C(=O)O)sc32)cc1 — lower, 70.7%
- CCOC(=O)c1oc2c(CN3CCN(C)CC3)c(O)ccc2c(=O)c1-c1ccccc1OC — higher, 99.5%
- CCCCn1c(NCc2ccccc2O)nc2ccccc21 — lower, 79.5%
- Cc1cc2ncc(-c3ccc(Cl)cc3)c(N)n2n1 — lower, 69.6%
- CC1(C(=O)NC2CCCCC2)CCC(=O)N1Cc1cccs1 (stereo not given) — higher, 102%
- CCc1cc(=O)n2[nH]c(C)c(-c3ccccc3OC)c2n1 — lower, 91.3%
- Cc1nnc(SCCn2c(N3CCC(Cc4ccccc4)CC3)nc3c2c(=O)[nH]c(=O)n3C)s1 — lower, 78.1%
- O=C(C1CCCN(S(=O)(=O)c2cccnc2)C1)N1CCn2c1nc1ccccc12 (stereo not given) — higher, 105%
- CCOC(=O)c1ccc(NC(=O)Cn2cc3c(n2)CCC(C)C3)cc1 (stereo not given) — lower, 91.4%
- COc1ccc(-c2nnc(SCC(=O)N3CCOCC3)o2)cc1OC — lower, 89.4%
- CCCn1cc(SCC(N)=O)c2ccccc21 — lower, 90.6%
- CC1CCCCN1CCNC(=O)C1CCN(S(=O)(=O)c2cccc3cccnc23)CC1 (stereo not given) — higher, 112%
- Cc1onc(-c2ccccc2Cl)c1C(=O)N1CCc2ccccc21 — lower, 80.9%
- O=C(c1ccc(CNc2c(N3CCCC3)c(=O)c2=O)cc1)N1CCc2ccccc2C1 — higher, 104%
- Cc1cccc(-n2ncc3c(NCc4cccnc4)ncnc32)c1 — higher, 99.3%
- COc1cccc2cc(C(=O)OC3CCN(C)CC3)c(=O)oc12 — higher, 94.7%
- CCOc1ccccc1NC(=O)CC1Nc2cc(C)c(C)cc2NC1=O (stereo not given) — lower, 68.7%
- COC(=O)C(C)Sc1nnc2n(-c3cccc(C)c3)c(=O)c3c4c(sc3n12)CCCC4 (stereo not given) — lower, 86.8%
- Cc1c(NC(=O)C2CCCCN2S(=O)(=O)c2ccc(Cl)cc2)c(=O)n(-c2ccccc2)n1C (stereo not given) — lower, 90.1%
- CCC(=O)c1cc(F)c(N2CCN(C(=O)c3ccco3)CC2)cc1C — lower, 91.2%
- Cc1cccc(C2CC(c3ccccc3)Nc3nc(N)nn32)c1 (stereo not given) — higher, 92.7%
- Cc1ccc(C)c(NC(=O)CSc2nnc(-c3ccccc3)o2)c1 — higher, 111%
- CCCCN(CC)CCNC(=O)c1cc2c(C)nc3ccccc3c2o1 — lower, 63.6%
- O=C(Nc1ccccc1)C1=C(O)CC(c2ccoc2)CC1=Nc1ccccc1 (stereo not given) — higher, 96.8%
- COc1ccc(OCc2nc(C#N)c(N3CCN(c4ccc(OC)cc4)CC3)o2)cc1 — lower, 90.6%
- CCOc1cccc(OCCCCn2ccnc2)c1 — higher, 97.3%
- COc1ccc(OC)c(C2CC(=O)NC(SC)=C2C#N)c1 (stereo not given) — lower, 83.1%
- Cc1cc(NC(=O)c2cccc(S(=O)(=O)N3CC(c4ccccc4)CC3=O)c2)no1 (stereo not given) — higher, 98.8%
- O=C(Cn1nc(Cc2ccncc2)c2ccccc2c1=O)N1CCN(C(=O)c2ccco2)CC1 — lower, 85.6%
- COC(=O)c1sc(NC(=O)COc2ccccc2OC)nc1C — higher, 99.8%

In the case of `Cc1c(C(=O)OCc2ccccc2)[nH]c2c1C(=O)CC(c1ccco1)C2` (stereo not given), the viability is reported as 7.06% (active).

assay: H69AR cell proliferation blockers – human, duplicate replicates, primary screen (AID 580); details: H69AR lung tumor cells viability, ATP luminescence, 72 h; at 10 µM; stronger effect = lower value;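 further: 100% = mean luminescence of untreated wells and 0% = no signal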

Point of comparison: `CCCCN(C)Cc1c(O)ccc2c(-c3ccccc3)cc(=O)oc12`, viability 96.7%. Against it:
- COCCNC(=O)c1cc(-c2cccs2)on1 — lower, 84.7%
- CC(C)c1nnc(NC(=O)C2CCCCC2)s1 — higher, 99.5%
- Cc1nc2ccc(S(=O)(=O)NC(C(=O)Nc3nccs3)C(C)C)cc2s1 (stereo not given) — lower, 95.7%
- O=C(Cn1c(=O)[nH]c2ccsc2c1=O)NC1CCCCCC1 — lower, 94.3%
- O=C(CN1CCN(Cc2ccccc2F)C1=O)NCc1cccnc1 — higher, 107%
- O=c1c2ccccc2nc2n1CCN2 — higher, 109%
- O=C(CSc1nnc(Cn2c(=O)sc3ccccc32)n1-c1ccccc1)Nc1nccs1 — lower, 84.2%
- Cc1ccc(-n2nc(C)c3cc(C(=O)O)sc32)cc1 — lower, 87.2%
- CCOC(=O)c1oc2c(CN3CCN(C)CC3)c(O)ccc2c(=O)c1-c1ccccc1OC — lower, 93.1%
- CCCCn1c(NCc2ccccc2O)nc2ccccc21 — lower, 88.1%
- Cc1cc2ncc(-c3ccc(Cl)cc3)c(N)n2n1 — lower, 82.7%
- CC1(C(=O)NC2CCCCC2)CCC(=O)N1Cc1cccs1 (stereo not given) — lower, 85.3%
- CCc1cc(=O)n2[nH]c(C)c(-c3ccccc3OC)c2n1 — higher, 100%
- Cc1nnc(SCCn2c(N3CCC(Cc4ccccc4)CC3)nc3c2c(=O)[nH]c(=O)n3C)s1 — lower, 79.4%
- O=C(C1CCCN(S(=O)(=O)c2cccnc2)C1)N1CCn2c1nc1ccccc12 (stereo not given) — lower, 95.8%
- CCOC(=O)c1ccc(NC(=O)Cn2cc3c(n2)CCC(C)C3)cc1 (stereo not given) — lower, 91.9%
- Cc1cc(C)cc(N(CC(=O)Nc2cccc(C)n2)S(=O)(=O)c2c(C)noc2C)c1 — lower, 85.6%
- COc1ccc(-c2nnc(SCC(=O)N3CCOCC3)o2)cc1OC — lower, 96.1%
- CCCn1cc(SCC(N)=O)c2ccccc21 — lower, 91.2%
- CC1CCCCN1CCNC(=O)C1CCN(S(=O)(=O)c2cccc3cccnc23)CC1 (stereo not given) — higher, 100%
- Cc1onc(-c2ccccc2Cl)c1C(=O)N1CCc2ccccc21 — lower, 79%
- O=C(c1ccc(CNc2c(N3CCCC3)c(=O)c2=O)cc1)N1CCc2ccccc2C1 — lower, 95.3%
- Cc1cccc(-n2ncc3c(NCc4cccnc4)ncnc32)c1 — lower, 88%
- COc1cccc2cc(C(=O)OC3CCN(C)CC3)c(=O)oc12 — higher, 105%
- CCOc1ccccc1NC(=O)CC1Nc2cc(C)c(C)cc2NC1=O (stereo not given) — lower, 59.2%
- COC(=O)C(C)Sc1nnc2n(-c3cccc(C)c3)c(=O)c3c4c(sc3n12)CCCC4 (stereo not given) — lower, 83.1%
- Cc1c(NC(=O)C2CCCCN2S(=O)(=O)c2ccc(Cl)cc2)c(=O)n(-c2ccccc2)n1C (stereo not given) — lower, 91.3%
- CCC(=O)c1cc(F)c(N2CCN(C(=O)c3ccco3)CC2)cc1C — lower, 87.9%
- Cc1cccc(C2CC(c3ccccc3)Nc3nc(N)nn32)c1 (stereo not given) — higher, 108%
- Cc1ccc(C)c(NC(=O)CSc2nnc(-c3ccccc3)o2)c1 — lower, 89.6%
- CCCCN(CC)CCNC(=O)c1cc2c(C)nc3ccccc3c2o1 — lower, 85.3%
- O=C(Nc1ccccc1)C1=C(O)CC(c2ccoc2)CC1=Nc1ccccc1 (stereo not given) — lower, 73%
- COc1ccc(OCc2nc(C#N)c(N3CCN(c4ccc(OC)cc4)CC3)o2)cc1 — lower, 94%
- CCOc1cccc(OCCCCn2ccnc2)c1 — lower, 85.4%
- COc1ccc(OC)c(C2CC(=O)NC(SC)=C2C#N)c1 (stereo not given) — lower, 94.3%
- Cc1cc(NC(=O)c2cccc(S(=O)(=O)N3CC(c4ccccc4)CC3=O)c2)no1 (stereo not given) — higher, 97.6%
- O=C(Cn1nc(Cc2ccncc2)c2ccccc2c1=O)N1CCN(C(=O)c2ccco2)CC1 — lower, 86%
- COC(=O)c1sc(NC(=O)COc2ccccc2OC)nc1C — lower, 95.1%

In the case of `Cc1c(C(=O)OCc2ccccc2)[nH]c2c1C(=O)CC(c1ccco1)C2` (stereo not given), the viability is reported as 6.48% (active).
